Measurements from ChEMBL document CHEMBL2346664, “Synthesis, characterization and in vitro anticancer evaluation of novel 1,2,4-triazolin-3-one derivatives” (2013).

What was measured:
Type in all cases: functional
[1] = tested on: MCF7; experiment: Growth inhibition of human MCF7 cells assessed as growth inhibition at 10 uM after 48 hrs by sulforhodamine B assay; details: MCF7, 48 h, read-out: GI
[2] = tested on: TK-10; experiment: Growth inhibition of human TK10 cells assessed as cell growth at 10 '-6 M after 48 hrs by sulforhodamine B assay; details: TK-10, 48 h, read-out: Activity
[3] = tested on: M14; experiment: Growth inhibition of human M14 cells assessed as cell growth at 10 '-7 M after 48 hrs by sulforhodamine B assay; details: M14, 48 h, read-out: Activity
[4] = tested on: A549; experiment: Growth inhibition of human A549 cells assessed as cell growth at 10 '-6 M after 48 hrs by sulforhodamine B assay; details: A549, 48 h, read-out: Activity
How it was run: (§1)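 Percent growth at each of the five concentrations of the 48 h continuous-exposure NCI SRB screen. Drug stocks were in DMSO at 400× the top final concentration and diluted in medium with gentamicin. Growth was calculated as [(Ti-Tz)/(C-Tz)]×100 when Ti ≥ Tz, or [(Ti-Tz)/Tz]×100 when Ti < Tz. Tz plates were fixed at drug addition; untreated wells served as control. Absorbance was read at 515 nm.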

[5] = tested on: NCI-H322M; experiment: Growth inhibition of human NCI-H322M cells assessed as growth inhibition at 10 uM after 48 hrs by sulforhodamine B assay; details: read-out: GI
[6] = tested on: OVCAR-4; experiment: Growth inhibition of human OVCAR4 cells assessed as cell growth at 10 '-6 M after 48 hrs by sulforhodamine B assay; details: OVCAR-4, 48 h, read-out: Activity
[7] = tested on: TK-10; experiment: Growth inhibition of human TK10 cells assessed as cell growth at 10 '-7 M after 48 hrs by sulforhodamine B assay; details: TK-10, 48 h, read-out: Activity
[8] = tested on: SK-MEL-2; experiment: Growth inhibition of human SK-MEL-2 cells assessed as cell growth at 10 '-4 M after 48 hrs by sulforhodamine B assay; details: SK-MEL-2, 48 h, read-out: Activity
[9] = tested on: UO-31; experiment: Growth inhibition of human UO31 cells assessed as cell growth at 10 '-4 M after 48 hrs by sulforhodamine B assay; details: UO-31, 48 h, read-out: Activity
[10] = tested on: U-251; experiment: Growth inhibition of human U251 cells assessed as cell growth at 10 '-7 M after 48 hrs by sulforhodamine B assay; details: U-251, 48 h, read-out: Activity
[11] = tested on: OVCAR-3; experiment: Growth inhibition of human OVCAR3 cells assessed as cell growth at 10 '-6 M after 48 hrs by sulforhodamine B assay; details: OVCAR-3, 48 h, read-out: Activity
[12] = tested on: NCI-H522; experiment: Growth inhibition of human NCI-H522 cells assessed as cell growth at 10 '-6 M after 48 hrs by sulforhodamine B assay; details: NCI-H522, 48 h, read-out: Activity
[13] = tested on: NCI-H226; experiment: Growth inhibition of human NCI-H226 cells assessed as growth inhibition at 10 uM after 48 hrs by sulforhodamine B assay; details: NCI-H226, 48 h, read-out: GI
[14] = tested on: HOP-62; experiment: Growth inhibition of human HOP62 cells assessed as cell growth at 10 '-8 M after 48 hrs by sulforhodamine B assay; details: HOP-62, 48 h, read-out: Activity
[15] = tested on: SK-MEL-5; experiment: Growth inhibition of human SK-MEL-5 cells assessed as cell growth at 10 '-4 M after 48 hrs by sulforhodamine B assay; details: SK-MEL-5, 48 h, read-out: Activity
[16] = tested on: MDA-MB-231; experiment: Growth inhibition of human MDA-MB-231 cells assessed as cell growth at 10 '-8 M after 48 hrs by sulforhodamine B assay; details: MDA-MB-231, 48 h, read-out: Activity
[17] = tested on: Malme-3M; experiment: Growth inhibition of human MALME-3M cells assessed as cell growth at 10 '-8 M after 48 hrs by sulforhodamine B assay; details: read-out: Activity
[18] = Growth inhibition of human EKVX cells assessed as cell growth at 10 '-6 M after 48 hrs by sulforhodamine B assay; details: read-out: Activity
[19] = Growth inhibition of human NCI-ADR-RES cells assessed as cell growth at 10 '-7 M after 48 hrs by sulforhodamine B assay; details: read-out: Activity
[20] = tested on: OVCAR-8; experiment: Growth inhibition of human OVCAR8 cells assessed as growth inhibition at 10 uM after 48 hrs by sulforhodamine B assay; details: OVCAR-8, 48 h, read-out: GI
[21] = tested on: RXF 393; experiment: Growth inhibition of human RXF393 cells assessed as cell growth at 10 '-4 M after 48 hrs by sulforhodamine B assay; details: RXF 393, 48 h, read-out: Activity
[22] = tested on: SW-620; experiment: Growth inhibition of human SW620 cells after 48 hrs by sulforhodamine B assay; details: SW-620, 48 h
[23] = tested on: UACC-62; experiment: Growth inhibition of human UACC62 cells assessed as cell growth at 10 '-8 M after 48 hrs by sulforhodamine B assay; details: UACC-62, 48 h, read-out: Activity
[24] = tested on: MDA-MB-231; experiment: Growth inhibition of human MDA-MB-231 cells assessed as cell growth at 10 '-5 M after 48 hrs by sulforhodamine B assay; details: MDA-MB-231, 48 h, read-out: Activity
[25] = Growth inhibition of human Hs 578T cells assessed as cell growth at 10 '-6 M after 48 hrs by sulforhodamine B assay; details: read-out: Activity
[26] = tested on: SR; experiment: Growth inhibition of human SR cells assessed as cell growth at 10 '-7 M after 48 hrs by sulforhodamine B assay; details: read-out: Activity
[27] = tested on: U-251; experiment: Growth inhibition of human U251 cells after 48 hrs by sulforhodamine B assay; details: U-251, 48 h
[28] = Growth inhibition of human NCI-ADR-RES cells after 48 hrs by sulforhodamine B assay
How it was run: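 NCI 60-cell-line five-dose screen. Cells were plated at 5,000–40,000/well by doubling time and grown 24 h at 37 °C, 5% CO2. Time-zero plates were TCA-fixed. Drug from DMSO stock was tested at 0.01, 0.1, 1, 10 and 100 µM final for 48 h continuous exposure. Read-out was SRB at 515 nm. GI50 is the concentration giving 50% reduction in net protein increase versus untreated control.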

[29] = tested on: COLO 205; experiment: Growth inhibition of human COLO205 cells assessed as cell growth at 10 '-4 M after 48 hrs by sulforhodamine B assay; details: COLO 205, 48 h, read-out: Activity
How it was run: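 In the same five-dose SRB screen (48 h, 37 °C, 5% CO2), percentage growth was computed at each concentration from time-zero (Tz), control (C) and treated (Ti) absorbances. The formula was [(Ti−Tz)/(C−Tz)]×100 when Ti ≥ Tz, or [(Ti−Tz)/Tz]×100 when Ti < Tz.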

[30] = tested on: U-251; experiment: Growth inhibition of human U251 cells assessed as cell growth at 10 '-8 M after 48 hrs by sulforhodamine B assay; details: U-251, 48 h, read-out: Activity
[31] = tested on: CAKI-1; experiment: Growth inhibition of human CAKI-1 cells assessed as cell growth at 10 '-8 M after 48 hrs by sulforhodamine B assay; details: CAKI-1, 48 h, read-out: Activity; how it was run: as §1
[32] = read-out: LD50 (the source's name)

In the case of `Cc1cc(=O)oc2cc(OCCn3c(C)nn(-c4ccc(Cl)cc4)c3=O)ccc12`, the inhibition of growth at 10 µM [1] is reported as 84.2%, the growth at 1 µM [2] is reported as 114% and the growth at 0.1 µM [3] is reported as 101%. For the same compound, the growth at 1 µM [4] was 96%, the inhibition of growth at 10 µM [5] was 41.3% and the growth at 1 µM [6] was 88%. It also gave a growth at 0.1 µM [7] of 101%, a growth at 100 µM [8] of 14% and a growth at 100 µM [9] of 39%. The growth at 0.1 µM [10] was 97%, the growth at 1 µM [11] was 96% and the growth at 1 µM [12] was 87%. The inhibition of growth at 10 µM [13] was 49.9%, the growth at 0.01 µM [14] was 101% and the growth at 100 µM [15] was 4%. The growth at 0.01 µM [16] was 96%, the growth at 0.01 µM [17] was 105% and the growth at 1 µM [18] was 88%. It also gave a growth at 0.1 µM [19] of 96%, an inhibition of growth at 10 µM [20] of 82.3% and a growth at 100 µM [21] of -21%. It also gave a GI50 [22] of 2200 nM, a TGI [22] of over 1000 nM and a CC50 [22, 32] of over 1000 nM. For the same compound, the growth at 0.01 µM [23] was 97%, the growth at 10 µM [24] was 42% and the growth at 1 µM [25] was 68%. For the same compound, the growth at 0.1 µM [26] was 99%, the GI50 [27] was 4180 nM and the TGI [27] was 7230 nM. The CC50 [27, 32] was over 1000 nM, the GI50 [28] was 1640 nM and the TGI [28] was over 1000 nM. It also gave a CC50 [28, 32] of over 1000 nM, a growth at 100 µM [29] of -38% and a growth at 0.01 µM [30] of 98%. It also gave a growth at 0.01 µM [31] of 97%.
